# Experimental data published in ChEMBL document CHEMBL1240482, “Synthesis and antiproliferative evaluation of certain indeno[1,2-c]quinoline derivatives. Part 2” (J Med Chem, 2010).
# pIC50: −log10 of the molar value. Activity calls are given as the source filed them. The calls are words filed in the database; no cut-off is given here.
# Tests used:
# Detroit 551 [1] = test: Selectivity index, ratio of IC50 for human Detroit 551 cells to IC50 for human SKHep cells; assay type: functional
# HeLa [2] = test: Cytotoxicity against human HeLa cells after 48 hrs by MTT assay; assay type: functional
# Outline: (§1)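 Cells grown in DMEM with 10% FBS at 37 °C and 5% CO2, seeded at 5 × 10^3 per well and allowed 24 h before drug. Serial dilutions from DMSO stocks applied for 48 h. MTT (2 mg/mL in PBS) added for 2 h, formazan dissolved in DMSO, absorbance read at 570 nm. GI50 interpolated by linear regression from at least three points in the 20-80% range; three independent experiments.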
# Nucleic Acid = test: Binding affinity to pBR322; assay type: nucleic-acid assay; settings: Escherichia coli
# DNA topoisomerase 1 = target: T1, DNA topoisomerase 1 (Homo sapiens, UniProt P11387); test: Inhibition of human topoisomerase 1 assessed as decrease in pBR322 mobility on agarose gel by electrophoresis
# T1 sequence (P11387 whole entry): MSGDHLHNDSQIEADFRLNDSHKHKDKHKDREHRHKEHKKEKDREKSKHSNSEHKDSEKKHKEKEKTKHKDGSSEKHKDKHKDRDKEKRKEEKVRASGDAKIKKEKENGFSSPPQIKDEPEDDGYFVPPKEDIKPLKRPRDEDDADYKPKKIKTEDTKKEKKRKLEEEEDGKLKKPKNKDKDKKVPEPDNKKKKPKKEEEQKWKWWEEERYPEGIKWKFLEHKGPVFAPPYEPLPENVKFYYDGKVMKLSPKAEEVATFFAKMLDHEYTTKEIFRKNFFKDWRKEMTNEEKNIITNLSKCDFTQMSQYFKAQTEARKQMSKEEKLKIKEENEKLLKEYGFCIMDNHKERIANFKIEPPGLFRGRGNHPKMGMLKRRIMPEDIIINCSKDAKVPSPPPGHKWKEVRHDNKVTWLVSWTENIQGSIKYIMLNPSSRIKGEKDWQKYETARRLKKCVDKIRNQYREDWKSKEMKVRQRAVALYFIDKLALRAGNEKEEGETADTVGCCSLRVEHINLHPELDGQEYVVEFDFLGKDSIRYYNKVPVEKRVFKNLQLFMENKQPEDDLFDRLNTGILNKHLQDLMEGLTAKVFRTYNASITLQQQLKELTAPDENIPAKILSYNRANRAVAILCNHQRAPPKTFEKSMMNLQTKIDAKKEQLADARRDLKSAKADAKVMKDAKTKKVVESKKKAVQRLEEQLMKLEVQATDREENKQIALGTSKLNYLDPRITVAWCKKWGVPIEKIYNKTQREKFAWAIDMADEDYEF
# Outline: (§2)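 Enzyme preincubated with compound before DNA addition; reaction run 30 min at 37 °C and stopped with SDS. Products resolved on 1% agarose, stained with ethidium bromide, quantified by densitometry.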
# Detroit 551 [3] = test: Selectivity index, ratio of IC50 for human Detroit 551 cells to IC50 for human PC3 cells; assay type: functional
# [4] = Cytotoxicity against human SKHep cells after 48 hrs by MTT assay; assay type: functional; outline: as §1
# [5] = Inhibition of human topoisomerase 2 assessed as decrease in pBR322 mobility on agarose gel by electrophoresis; outline: as §2
# [6] = Cytotoxicity against human BT-483 cells after 48 hrs by MTT assay; assay type: functional; settings: BT-483, 48 h; outline: as §1
# [7] = Cytotoxicity against human Detroit 551 cells after 48 hrs by MTT assay; assay type: cell-based; outline: as §1
# [8] = target: T2, DNA topoisomerase 1 (Homo sapiens) (UniProt P11387); test: Inhibition of human topoisomerase 1 assessed as decrease in pBR322 mobility on agarose gel at 10 uM by electrophoresis; outline: as §2
# T2 sequence (whole entry): T1 sequence (P11387 whole entry)
# Detroit 551 [9] = test: Selectivity index, ratio of IC50 for human Detroit 551 cells to IC50 for human A549 cells; assay type: functional
# SAS [10] = test: Cytotoxicity against human SAS cells after 48 hrs by MTT assay; assay type: functional; outline: as §1
# Detroit 551 [11] = test: Selectivity index, ratio of IC50 for human Detroit 551 cells to IC50 for human BT-483 cells; assay type: functional
# HeLa [12] = test: Selectivity index, ratio of IC50 for human Detroit 551 cells to IC50 for human HeLa cells; assay type: functional
# SAS [13] = test: Selectivity index, ratio of IC50 for human Detroit 551 cells to IC50 for human SAS cells; assay type: functional
# A549 = test: Cytotoxicity against human A549 cells after 48 hrs by MTT assay; assay type: functional; settings: A549, 48 h; outline: as §1
# PC-3 = test: Cytotoxicity against human PC3 cells after 48 hrs by MTT assay; assay type: functional; settings: PC-3, 48 h; outline: as §1
# Homo sapiens = organism: Homo sapiens; test: Inhibition of human topoisomerase 2 assessed as decrease in pBR322 mobility on agarose gel at 10 uM by electrophoresis; outline: as §2
SMILES,RatioGI50 (Detroit 551 [1]),GI50 (HeLa [2]; read-out: GI50) [nM],GI50 (HeLa [2]; read-out: pGI50 (converted)) [nM],Activity (Nucleic Acid),pIC50 (DNA topoisomerase 1),RatioGI50 (Detroit 551 [3]),GI50 [4] [nM],pIC50 [5],GI50 [6] [nM],GI50 at 48 h [7] [nM],inhibition [8] [%],RatioGI50 (Detroit 551 [9]),GI50 (SAS [10]) [nM],RatioGI50 (Detroit 551 [11]),RatioGI50 (HeLa [12]),RatioGI50 (SAS [13]),GI50 (A549) [nM],GI50 (PC-3) [nM],inhibition (Homo sapiens) [%]
COc1ccc2c(c1)/C(=N\OCCN(C)C)c1c-2cnc2ccccc12,5.71,420,417,Active,5.14,3.62,1200,5.17,3610,6850,82,5.27,1140,1.9,16.31,6.01,1300,1890,75
COc1ccc2c(c1)/C(=N\OCCN1CCCC1)c1c-2cnc2ccccc12,4.17,450,447,Active,5.09,2.71,1510,5.19,3110,6290,67,4.08,1190,2.02,13.98,5.29,1540,2320,80
